The source made the active and inactive calls. The calls are words filed in the database; no cut-off is given here.
Tests used:
Yellow fever virus [1] = assay: Antiviral activity against 10^2 CCID50 Yellow fever virus Jimenez infected in syrian golden hamster assessed as serum ALT level in non surviving animals at 400 mg/kg/day, po administered 5 days post viral infection; format: functional
Yellow fever virus [2] = assay: Antiviral activity against 10^2 CCID50 Yellow fever virus Jimenez infected in syrian golden hamster assessed as serum AST level in non surviving animals at 400 mg/kg/day, po administered 4 days post viral infection; format: functional
Yellow fever virus [3] = assay: Antiviral activity against 10^2 CCID50 Yellow fever virus Jimenez infected in syrian golden hamster assessed as serum AST level in non surviving animals at 400 mg/kg/day, po administered 5 days post viral infection; format: functional
Yellow fever virus [4] = assay: Antiviral activity against 10^2 CCID50 Yellow fever virus Jimenez infected in syrian golden hamster assessed as mean day of death […] at 400 mg/kg/day, po administered twice daily for 8 days started 1 day post infection; format: functional
Yellow fever virus [5] = assay: Antiviral activity against 10^2 CCID50 Yellow fever virus Jimenez infected in syrian golden hamster assessed as mean day of death […] at 400 mg/kg/day, po administered twice daily for 8 days started 2 day post infection; format: functional
Yellow fever virus [6] = assay: Antiviral activity against 10^2 CCID50 Yellow fever virus Jimenez infected in syrian golden hamster assessed as mean day of death […] at 400 mg/kg/day, po administered twice daily for 8 days started 3 day post infection; format: functional
Yellow fever virus [7] = assay: Antiviral activity against 10^2 CCID50 Yellow fever virus Jimenez infected in syrian golden hamster assessed as mean day of death […] at 400 mg/kg/day, po administered twice daily for 8 days started 5 day post infection; format: functional
Yellow fever virus [8] = assay: Antiviral activity against Yellow fever virus 17D infected in African green monkey Vero cells assessed as inhibition of virus induced cytopathic effect by microscopic analysis; format: functional, cell-based
Yellow fever virus [9] = assay: Antiviral activity against Yellow fever virus 17D infected in African green monkey Vero cells assessed as inhibition of virus induced cytopathic effect […] by NR dye uptake assay; format: functional, cell-based
Yellow fever virus [10] = assay: Antiviral activity against Yellow fever virus 17D infected in African green monkey Vero cells assessed as reduction in virus yield; format: functional
How it was run: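 Virus yield reduction in Vero cells infected with YFV 17D after compound exposure, with progeny virus titred by CCID50. The EC90 was averaged over separate experiments.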

Yellow fever virus [11] = assay: Antiviral activity against Yellow fever virus 17D infected in African green monkey Vero cells assessed as time required for inhibition of viral replication at 6400 uM up to 12 hrs post-viral infection; format: functional, cell-based
Yellow fever virus [12] = assay: Antiviral activity against 10^2 CCID50 Yellow fever virus Jimenez infected in syrian golden hamster assessed as serum ALT level at 100 mg/kg/day, po administered twice daily for 8 days started 4 hrs prior to viral infection; format: functional
Yellow fever virus [13] = assay: Antiviral activity against 10^2 CCID50 Yellow fever virus Jimenez infected in syrian golden hamster assessed as reduction in viral titer in liver at 200 mg/kg/day administered twice daily for 8 days started 6 days post infection by quantitative RT-PCR analysis; format: functional, organism-based
Yellow fever virus [14] = assay: Antiviral activity against 10^2 CCID50 Yellow fever virus Jimenez infected in syrian golden hamster assessed as serum ALT level at 200 mg/kg/day, po administered twice daily for 8 days started 4 hrs prior to viral infection; format: functional
Yellow fever virus [15] = assay: Antiviral activity against 10^2 CCID50 Yellow fever virus Jimenez infected in syrian golden hamster assessed as serum AST level at 200 mg/kg/day, po administered twice daily for 8 days started 4 hrs prior to viral infection; format: functional, organism-based
Yellow fever virus [16] = assay: Antiviral activity against 10^2 CCID50 Yellow fever virus Jimenez infected in syrian golden hamster assessed as serum AST level at 50 mg/kg/day, po administered twice daily for 8 days started 4 hrs prior to viral infection; format: functional, organism-based
Yellow fever virus [17] = assay: Antiviral activity against 10^2 CCID50 Yellow fever virus Jimenez infected in syrian golden hamster assessed as serum AST level at 32 mg/kg/day, po administered twice daily for 8 days started 4 hrs prior to viral infection; format: functional, organism-based
Yellow fever virus [18] = assay: Antiviral activity against 10^2 CCID50 Yellow fever virus Jimenez infected in syrian golden hamster assessed as serum AST level at 10 mg/kg/day, po administered twice daily for 8 days started 4 hrs prior to viral infection; format: functional, organism-based
Yellow fever virus [19] = assay: Antiviral activity against 10^2 CCID50 Yellow fever virus Jimenez infected in syrian golden hamster assessed as mean day of death […] at 400 mg/kg/day, po administered twice daily for 8 days started 4 hrs prior to viral infection relative to control; format: functional
Yellow fever virus [20] = assay: Antiviral activity against 10^2 CCID50 Yellow fever virus Jimenez infected in syrian golden hamster assessed as mean day of death […] at 200 mg/kg/day, po administered twice daily for 8 days started 4 hrs prior to viral infection relative to control; format: functional
Yellow fever virus [21] = assay: Antiviral activity against 10^2 CCID50 Yellow fever virus Jimenez infected in syrian golden hamster assessed as mean day of death […] at 100 mg/kg/day, po administered twice daily for 8 days started 4 hrs prior to viral infection relative to control; format: functional
Yellow fever virus [22] = assay: Antiviral activity against 10^2 CCID50 Yellow fever virus Jimenez infected in syrian golden hamster assessed as survival of animal at 400 mg/kg/day, po administered twice daily for 8 days started 4 hrs prior to viral infection; format: functional, organism-based
Yellow fever virus [23] = assay: Antiviral activity against 10^2 CCID50 Yellow fever virus Jimenez infected in syrian golden hamster assessed as serum survival of animal at 200 mg/kg/day, po administered twice daily for 8 days started 4 hrs prior to viral infection; format: functional, organism-based
Yellow fever virus [24] = assay: Antiviral activity against 10^2 CCID50 Yellow fever virus Jimenez infected in syrian golden hamster assessed as serum survival of animal at 100 mg/kg/day, po administered twice daily for 8 days started 4 hrs prior to viral infection; format: functional, organism-based
Yellow fever virus [25] = assay: Antiviral activity against 10^2 CCID50 Yellow fever virus Jimenez infected in syrian golden hamster assessed as serum ALT level at 400 mg/kg/day, po administered daily for days started 1 day post viral challenge; format: functional
Yellow fever virus [26] = assay: Antiviral activity against 10^2 CCID50 Yellow fever virus Jimenez infected in syrian golden hamster assessed as serum AST level at 400 mg/kg/day, po administered daily for days started 1 day post viral challenge; format: functional
Yellow fever virus [27] = assay: Antiviral activity against 10^2 CCID50 Yellow fever virus Jimenez infected in syrian golden hamster assessed as serum ALT level at 400 mg/kg/day, po administered daily for days started 4 day post viral challenge; format: functional
Yellow fever virus [28] = assay: Antiviral activity against 10^2 CCID50 Yellow fever virus Jimenez infected in syrian golden hamster assessed as serum AST level at 400 mg/kg/day, po administered daily for days started 4 day post viral challenge; format: functional
Yellow fever virus [29] = assay: Antiviral activity against 10^2 CCID50 Yellow fever virus Jimenez infected in syrian golden hamster assessed as serum ALT level in surviving animals at 400 mg/kg/day, po administered 4 days post viral infection; format: functional
Yellow fever virus [30] = assay: Antiviral activity against 10^2 CCID50 Yellow fever virus Jimenez infected in syrian golden hamster assessed as serum AST level in surviving animals at 400 mg/kg/day, po administered 5 days post viral infection; format: functional
Yellow fever virus [31] = assay: Antiviral activity against 10^2 CCID50 Yellow fever virus Jimenez infected in syrian golden hamster assessed as serum ALT level in non surviving animals at 400 mg/kg/day, po administered 4 days post viral infection; format: functional

NC(=O)c1nc(F)cnc1O [FAVIPIRAVIR]
Activity (Yellow fever virus [1]): 332 IU/L | Activity (Yellow fever virus [2]): 189 IU/L | Activity (Yellow fever virus [3]): 285 IU/L | Time (Yellow fever virus [4]): >21 days | Time (Yellow fever virus [5]): >21 days | Time (Yellow fever virus [6]): 7 days | Time (Yellow fever virus [7]): 6.8 days | EC50 (Yellow fever virus [8]): 180 µM | EC50 (Yellow fever virus [9]): 270 µM | EC90 (Yellow fever virus [10]): 330 µM | Activity (Yellow fever virus [11]): Active | Activity (Yellow fever virus [12]): 157 IU/L | Activity (Yellow fever virus [13]): Active | Activity (Yellow fever virus [14]): 128 IU/L | Activity (Yellow fever virus [15]): inactive | Activity (Yellow fever virus [16]): inactive | Activity (Yellow fever virus [17]): inactive | Activity (Yellow fever virus [18]): inactive | Time (Yellow fever virus [19]): 6 days | Time (Yellow fever virus [20]): >21 days | Time (Yellow fever virus [21]): 7.1 days | Activity (Yellow fever virus [22]): Active | Activity (Yellow fever virus [23]): Active | Activity (Yellow fever virus [24]): inactive | Activity (Yellow fever virus [25]): 80 IU/L | Activity (Yellow fever virus [26]): 52 IU/L | Activity (Yellow fever virus [27]): 115 IU/L | Activity (Yellow fever virus [28]): 131 IU/L | Activity (Yellow fever virus [29]): 77 IU/L | Activity (Yellow fever virus [30]): 153 IU/L | Activity (Yellow fever virus [31]): 231 IU/L
